# Legend:
# Format in all cases: functional
# NCI-H522 = experiment: Growth inhibition of human NCI-H522 cells after 48 hrs by sulforhodamine B assay; settings: NCI-H522, 48 h
# Method in brief: (§1)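 Five-dose concentration series run across a panel of 60 human tumour cell lines. GI50 is taken as the drug concentration giving a 50% reduction in net protein increase relative to untreated control cells.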
# [1] = Growth inhibition of human SF268 cells after 48 hrs by sulforhodamine B assay; settings: SF-268, 48 h; method in brief: as §1
# [2] = Growth inhibition of human UACC257 cells at 10 uM after 48 hrs by sulforhodamine B assay; settings: UACC-257, 48 h, values are per cent of control
# [3] = Growth inhibition of human HCC2998 cells after 48 hrs by sulforhodamine B assay; settings: HCC 2998, 48 h
# Method in brief: (§2)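 Five-dose testing against a 60-line human tumor cell panel. GI50 is the drug concentration giving a 50% reduction in net protein increase relative to untreated control cells.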
# [4] = Growth inhibition of human HOP62 cells at 10 uM after 48 hrs by sulforhodamine B assay; settings: HOP-62, 48 h, values are per cent of control
# [5] = Growth inhibition of human SKOV3 cells after 48 hrs by sulforhodamine B assay; settings: SK-OV-3, 48 h; method in brief: as §1
# [6] = Growth inhibition of human SW620 cells after 48 hrs by sulforhodamine B assay; settings: SW-620, 48 h; method in brief: as §1
# [7] = Growth inhibition of human IGROV1 cells at 10 uM after 48 hrs by sulforhodamine B assay; settings: IGROV-1, 48 h, values are per cent of control
# [8] = Growth inhibition of human MOLT4 cells after 48 hrs by sulforhodamine B assay; settings: MOLT-4, 48 h; method in brief: as §1
# MDA-MB-435 = experiment: Growth inhibition of human MDA-MB-435 cells after 48 hrs by sulforhodamine B assay; settings: MDA-MB-435, 48 h; method in brief: as §2
# CCRF-CEM [9] = experiment: Growth inhibition of human CCRF-CEM cells after 48 hrs by sulforhodamine B assay; method in brief: as §2
# [10] = Growth inhibition of human PC3 cells after 48 hrs by sulforhodamine B assay; settings: PC-3, 48 h; method in brief: as §1
# [11] = Growth inhibition of human Hs 578T cells after 48 hrs by sulforhodamine B assay; method in brief: as §2
# [12] = Growth inhibition of human HCC2998 cells at 10 uM after 48 hrs by sulforhodamine B assay; settings: HCC 2998, 48 h, values are per cent of control
# MCF7 = experiment: Growth inhibition of human MCF7 cells at 10 uM after 48 hrs by sulforhodamine B assay; settings: MCF7, 48 h, values are per cent of control
# [13] = Growth inhibition of human MOLT4 cells at 10 uM after 48 hrs by sulforhodamine B assay; settings: MOLT-4, 48 h, values are per cent of control
# [14] = Growth inhibition of human HCT116 cells after 48 hrs by sulforhodamine B assay; settings: HCT-116, 48 h; method in brief: as §2
# SK-MEL-28 [15] = experiment: Growth inhibition of human SK-MEL-28 cells at 10 uM after 48 hrs by sulforhodamine B assay; settings: SK-MEL-28, 48 h, values are per cent of control
# [16] = Growth inhibition of human OVCAR3 cells after 48 hrs by sulforhodamine B assay; settings: OVCAR-3, 48 h; method in brief: as §1
# [17] = Growth inhibition of human HCT15 cells after 48 hrs by sulforhodamine B assay; settings: HCT-15, 48 h; method in brief: as §2
# A549 = experiment: Growth inhibition of human A549/ATCC cells after 48 hrs by sulforhodamine B assay; settings: A549, 48 h; method in brief: as §2
# [18] = Growth inhibition of human SNB19 cells after 48 hrs by sulforhodamine B assay; settings: SNB-19, 48 h; method in brief: as §1
# [19] = Growth inhibition of human HL-60(TB) cells at 10 uM after 48 hrs by sulforhodamine B assay; settings: HL-60, 48 h, values are per cent of control
# SK-MEL-2 [20] = experiment: Growth inhibition of human SK-MEL-2 cells after 48 hrs by sulforhodamine B assay; settings: SK-MEL-2, 48 h; method in brief: as §1
# [21] = Growth inhibition of human HOP92 cells after 48 hrs by sulforhodamine B assay; settings: HOP-92, 48 h; method in brief: as §2
# CCRF-CEM [22] = experiment: Growth inhibition of human CCRF-CEM cells at 10 uM after 48 hrs by sulforhodamine B assay; settings: values are per cent of control
# Malme-3M = experiment: Growth inhibition of human MALME-3M cells at 10 uM after 48 hrs by sulforhodamine B assay; settings: values are per cent of control
# [23] = Growth inhibition of human RPMI8226 cells after 48 hrs by sulforhodamine B assay; settings: RPMI-8226, 48 h; method in brief: as §1
# 786-0 = experiment: Growth inhibition of human 786-0 cells at 10 uM after 48 hrs by sulforhodamine B assay; settings: 786-0, 48 h, values are per cent of control
# [24] = Growth inhibition of human COLO205 cells after 48 hrs by sulforhodamine B assay; settings: COLO 205, 48 h; method in brief: as §2
# [25] = Growth inhibition of human RXF393 cells at 10 uM after 48 hrs by sulforhodamine B assay; settings: RXF 393, 48 h, values are per cent of control
# KM12 = experiment: Growth inhibition of human KM12 cells after 48 hrs by sulforhodamine B assay; settings: KM12, 48 h; method in brief: as §2
# [26] = Growth inhibition of human OVCAR4 cells after 48 hrs by sulforhodamine B assay; settings: OVCAR-4, 48 h; method in brief: as §1
# SK-MEL-28 [27] = experiment: Growth inhibition of human SK-MEL-28 cells after 48 hrs by sulforhodamine B assay; settings: SK-MEL-28, 48 h; method in brief: as §1
# [28] = Growth inhibition of human UACC62 cells after 48 hrs by sulforhodamine B assay; settings: UACC-62, 48 h
# Method in brief: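 Five-dose testing across the 60-line human tumour cell panel. GI50 is the drug concentration that gives a 50% reduction in net protein increase relative to control cells.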
# [29] = Growth inhibition of human SNB75 cells at 10 uM after 48 hrs by sulforhodamine B assay; settings: SNB-75, 48 h, values are per cent of control
# SR = experiment: Growth inhibition of human SR cells after 48 hrs by sulforhodamine B assay; method in brief: as §1
# [30] = Growth inhibition of human RPMI8226 cells at 10 uM after 48 hrs by sulforhodamine B assay; settings: RPMI-8226, 48 h, values are per cent of control
# SK-MEL-2 [31] = experiment: Growth inhibition of human SK-MEL-2 cells at 10 uM after 48 hrs by sulforhodamine B assay; settings: SK-MEL-2, 48 h, values are per cent of control
# [32] = Growth inhibition of human LOXIMVI cells after 48 hrs by sulforhodamine B assay; settings: LOX IMVI; method in brief: as §2
# [33] = Growth inhibition of human PC3 cells at 10 uM after 48 hrs by sulforhodamine B assay; settings: PC-3, 48 h, values are per cent of control
# [34] = Growth inhibition of human HOP92 cells at 10 uM after 48 hrs by sulforhodamine B assay; settings: HOP-92, 48 h, values are per cent of control
# [35] = Growth inhibition of human UO31 cells at 10 uM after 48 hrs by sulforhodamine B assay; settings: UO-31, 48 h, values are per cent of control
smiles,measurement,setting,value
COc1ccc(/C(C#N)=C/c2ccc3c(c2)OCCO3)cc1OC,GI50,NCI-H522,2.8 µM
same,GI50,[1],5.38 µM
same,"growth, % of control at 10 µM",[2],66.7%
same,GI50,[3],8.85 µM
same,"growth, % of control at 10 µM",[4],36.9%
same,GI50,[5],3.24 µM
same,GI50,[6],1.04 µM
same,"growth, % of control at 10 µM",[7],49.5%
same,GI50,[8],8.85 µM
same,GI50,MDA-MB-435,0.26 µM
same,GI50,CCRF-CEM [9],3.76 µM
same,GI50,[10],4.57 µM
same,GI50,[11],5.56 µM
same,"growth, % of control at 10 µM",[12],60.1%
same,"growth, % of control at 10 µM",MCF7,20.1%
same,"growth, % of control at 10 µM",[13],19.6%
same,GI50,[14],2.71 µM
same,"growth, % of control at 10 µM",SK-MEL-28 [15],61.7%
same,GI50,[16],2.16 µM
same,GI50,[17],0.73 µM
same,GI50,A549,4.12 µM
same,GI50,[18],4.08 µM
same,"growth, % of control at 10 µM",[19],-15.7%
same,GI50,SK-MEL-2 [20],1.84 µM
same,GI50,[21],9.64 µM
same,"growth, % of control at 10 µM",CCRF-CEM [22],6.4%
same,"growth, % of control at 10 µM",Malme-3M,51.8%
same,GI50,[23],4.81 µM
same,"growth, % of control at 10 µM",786-0,39.3%
same,GI50,[24],2.77 µM
same,"growth, % of control at 10 µM",[25],14.9%
same,GI50,KM12,1.59 µM
same,GI50,[26],11.2 µM
same,GI50,SK-MEL-28 [27],4.59 µM
same,GI50,[28],1.04 µM
same,"growth, % of control at 10 µM",[29],2.2%
same,GI50,SR,0.93 µM
same,"growth, % of control at 10 µM",[30],57.1%
same,"growth, % of control at 10 µM",SK-MEL-2 [31],19.4%
same,GI50,[32],4.92 µM
same,"growth, % of control at 10 µM",[33],21.3%
same,"growth, % of control at 10 µM",[34],39.3%
same,"growth, % of control at 10 µM",[35],41.8%

# Reference: ChEMBL document CHEMBL3792365, “Dioxol and dihydrodioxin analogs of 2- and 3-phenylacetonitriles as potent anti-cancer agents with nanomolar activity against a variety of human cancer cells” (2016)
